Assay [1] has as its system Mus musculus. The experiment in a line: Antiinflammatory activity against xylene-induced ear edema in Kunming mouse assessed as reduction in ear swelling weight at 100 mg, ip administered 2 hrs post challenge measured after 30 mins. It is filed as functional. In short, it runs like this:
(§1)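 Male Kunming mice (~20 g), fasted 12 h, groups of 6. Compound given i.p.; 30 min later 0.015 mL xylene applied to front and back surfaces of right ear, left ear as control. Killed 2 h after xylene; 7 mm circular ear sections weighed and measured. Swelling taken as weight and thickness over untreated left ear. Mean ± S, one-way ANOVA.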

Assay [2] deals with MCF7. The experiment in a line: Cytotoxicity against human MCF7 cells assessed as growth inhibition after 72 hrs. The following applies: MCF7, 72 h.
For assay [3], the system named is Mus musculus. Put plainly: Antiinflammatory activity against xylene-induced ear edema in Kunming mouse assessed as reduction in ear swelling thickness at 100 mg, ip administered 2 hrs post challenge measured after 30 mins. It is filed as functional. The method, boiled down:
as §1

The test system of the next assay is MDA-MB-231. Put plainly: Cytotoxicity against human MDA-MB-231 cells assessed as growth inhibition after 72 hrs. The following applies: MDA-MB-231, 72 h.
Assay [4] concerns the target Prostaglandin G/H synthase 2 (Homo sapiens) (UniProt P35354). The experiment in a line: Inhibition of human COX-2 at 10 uM by ELISA relative to licofelone. For orientation: An ELISA detects its analyte on a solid surface through an enzyme-linked reagent.
The target of assay [5] is Prostaglandin G/H synthase 1 (Ovis aries) (UniProt P05979). Put plainly: Inhibition of ovine COX-1 at 10 uM by ELISA relative to licofelone.
In assay [6] the test system is MCF7. The experiment in a line: Antiproliferative activity against human MCF-7 cells at 0.63 uM to 10 uM after 20 to 140 hrs. It is filed as functional, cell-based. Particulars: TDE = time-dependent effect. The method, boiled down: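 MCF-7 cells in DMEM with 5% FBS, seeded at 7500 cells/mL and grown 3 days before compound addition. Exposed to a range of concentrations for up to 144 h. Biomass measured by glutaraldehyde fixation, crystal violet staining, ethanol extraction and absorbance at 590 nm. Expressed as corrected T/C % = (T−C0)/(C−C0)·100.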

Assay [7] deals with Mus musculus. The experiment in a line: Antiinflammatory activity against xylene-induced ear edema in Kunming mouse assessed as reduction in ear swelling thickness at 25 mg, ip administered 2 hrs post challenge measured after 30 mins. It is filed as functional. The method, boiled down: as §1
The subject of assay [8] is Mus musculus. The experiment in a line: Antiinflammatory activity against xylene-induced ear edema in Kunming mouse assessed as reduction in ear swelling thickness at 200 mg, ip administered 2 hrs post challenge measured after 30 mins. It is filed as functional. The method, boiled down: as §1
The subject of assay [9] is Mus musculus. Put plainly: Antiinflammatory activity against xylene-induced ear edema in Kunming mouse assessed as reduction in ear swelling weight at 200 mg, […]. It is filed as functional.
Assay [10] concerns Mus musculus. Put plainly: Antiinflammatory activity against xylene-induced ear edema in Kunming mouse assessed as reduction in ear swelling weight at 25 mg, […]. It is filed as functional.
Assay [11] relates to Mus musculus. Put plainly: Antiinflammatory activity against xylene-induced ear edema in ip dosed Kunming mouse assessed as reduction in ear swelling administered 2 hrs post challenge measured after 30 mins. The assay is classed as functional, organism-based. In short, it runs like this:
as §1

A value given as a limit tells only on which side of the number the result lay.

In the case of `CC(=O)OCC(=O)c1c(-c2ccc(Cl)cc2)c(-c2ccccc2)c2n1CC(C)(C)C2`, the “inhibition (INH)” value is 19.3% in the assay with Mus musculus [1] and 37% with Mus musculus [3]. In addition, the results for the half-maximal inhibitory concentration (IC50) in the assay with MCF7 [2] and in the assay on MDA-MB-231 were 2.5 µM and 4.4 µM, respectively. For the same compound, the inhibition (commonly the share of the control response that was lost under treatment) in [4] turned out to be 9%; in [5], 11%.
Consider `Cc1cccc(C(=O)OCC(=O)c2c(-c3ccc(Cl)cc3)c(-c3ccccc3)c3n2CC(C)(C)C3)c1`, for which the entries for the “inhibition (INH)” value in the assay on Mus musculus [1] and with Mus musculus [3] were 17.5% and 50.7%, respectively. For the same compound, the 50% inhibitory concentration (IC50) – broadly, the midpoint of a concentration-inhibition curve – in the assay with MCF7 [2] was 3.8 µM; in the assay on MDA-MB-231, greater than 50 µM.
Regarding `CC1(C)Cc2c(-c3ccccc3)c(-c3ccc(Cl)cc3)c(C(=O)COC(=O)c3ccc([N+](=O)[O-])cc3)n2C1`, the “inhibition (INH)” value in the assay with Mus musculus [1] stood at 1.8%; in the assay on Mus musculus [3] it was 6.5%. The IC50 with MCF7 [2] was found to be 4.8 µM; in the assay with MDA-MB-231, 7.3 µM.
Turning to `COc1ccc(C(=O)OCC(=O)c2c(-c3ccc(Cl)cc3)c(-c3ccccc3)c3n2CC(C)(C)C3)cc1`, the “inhibition (INH)” value in the assay with Mus musculus [1] is 15.8%; in the assay with Mus musculus [3], 10.1%. In addition, the IC50 with MCF7 [2] is 11.9 µM; in the assay with MDA-MB-231, greater than 50 µM.
As for `CC1(C)Cc2c(-c3ccccc3)c(-c3ccc(Cl)cc3)c(C(=O)COC(=O)c3cccc(Cl)c3)n2C1`, the “inhibition (INH)” value in the assay with Mus musculus [1] was 3.5%; in the assay on Mus musculus [3], 1.4%. The IC50 in the assay on MCF7 [2] is 5.2 µM; in the assay with MDA-MB-231 it was greater than 50 µM.
As to `CC1(C)Cc2c(-c3ccccc3)c(-c3ccc(Cl)cc3)c(C(=O)COC(=O)c3ccccc3O)n2C1`, the entries for the “inhibition (INH)” value in the assay on Mus musculus [1] and in the assay on Mus musculus [3] were 31.6% and 14.5%, respectively. Further, the IC50 in the assay on MCF7 [2] is 8.2 µM; with MDA-MB-231, greater than 50 µM.
With `CC1(C)Cc2c(-c3ccccc3)c(-c3ccc(Cl)cc3)c(C(=O)COC(=O)c3ccc(Cl)cc3)n2C1`, the “inhibition (INH)” value in the assay on Mus musculus [1] turned out to be 24.6%; in the assay with Mus musculus [3], 29.7%. Moreover, the IC50 in the assay with MCF7 [2] is 3.9 µM; in the assay with MDA-MB-231 it was greater than 50 µM.
For `CC1(C)Cc2c(-c3ccccc3)c(-c3ccc(Cl)cc3)c(C(=O)COC(=O)Cc3ccccc3)n2C1`, the “inhibition (INH)” value is 26.3% with Mus musculus [1] and 35.8% with Mus musculus [3]. Moreover, the IC50 with MCF7 [2] was 4.7 µM; in the assay with MDA-MB-231 it was greater than 50 µM.
Turning to `O=c1[nH]cc(F)c(=O)[nH]1` [FLUOROURACIL], the IC50 in the assay with MCF7 [2] was 4.7 µM; in the assay on MDA-MB-231, 9.6 µM.
For the compound `Cc1ccc(-c2cc(C(F)(F)F)nn2-c2ccc(S(N)(=O)=O)cc2)cc1` [CELECOXIB], the “inhibition (INH)” value in the assay on Mus musculus [1] came to 46.3%; in the assay on Mus musculus [3], 47.9%.
For `CC1(C)Cc2c(-c3ccccc3)c(-c3ccc(Cl)cc3)c(C(=O)CCl)n2C1`, the “inhibition (INH)” value in the assay with Mus musculus [1] stood at 28.1%; with Mus musculus [3], 24.6%. Moreover, the IC50 with MCF7 [2] came out at 5.8 µM; in the assay with MDA-MB-231, 35.4 µM. Also, the inhibition was 9% in [4] and 11% in [5].
Take `CC1(C)Cc2c(-c3ccccc3)c(-c3ccc(Cl)cc3)c(C(=O)COC(=O)Cc3ccc(Cl)cc3)n2C1`: the “inhibition (INH)” value worked out at 35.1% with Mus musculus [1] and 37% in the assay on Mus musculus [3]. For the same compound, the IC50 with MCF7 [2] is 7.1 µM; with MDA-MB-231, greater than 50 µM.
Take `CCC(=O)OCC(=O)c1c(-c2ccc(Cl)cc2)c(-c2ccccc2)c2n1CC(C)(C)C2`: the figures for the “inhibition (INH)” value with Mus musculus [1] and in the assay with Mus musculus [3] were 3.5% and 12.3%, respectively. Also, the IC50 turned out to be 1.7 µM in the assay with MCF7 [2] and 3.1 µM with MDA-MB-231. Besides, the inhibition in [4] turned out to be 9%; in [5] it was 11%. Further, the Activity result in the assay on MCF7 [6] is “tde”.
For the compound `CC1(C)Cc2c(-c3ccccc3)c(-c3ccc(Cl)cc3)c(C(=O)COC=O)n2C1`, the “inhibition (INH)” value was 19.3% in the assay with Mus musculus [1] and 20.3% with Mus musculus [3]. Besides, the IC50 with MCF7 [2] was 1.5 µM; in the assay with MDA-MB-231 it was 1.8 µM. For the same compound, the inhibition is 9% in assay [4] and 11% in [5]. Also, in the assay on MCF7 [6], the Activity entry was “tde”.
With `Cc1ccc(C(=O)OCC(=O)c2c(-c3ccc(Cl)cc3)c(-c3ccccc3)c3n2CC(C)(C)C3)cc1`, the “inhibition (INH)” value came to 22.8% with Mus musculus [1] and 21% with Mus musculus [3]. The IC50 in the assay on MCF7 [2] and in the assay on MDA-MB-231 was greater than 50 µM each time.
For `CCCCCC(=O)c1c(-c2ccc(Cl)cc2)c(-c2ccccc2)c2n1CC(C)(C)C2`, the “inhibition (INH)” value came to 14% in the assay with Mus musculus [1] and 37% in the assay with Mus musculus [3]. Moreover, the IC50 turned out to be 5.4 µM with MCF7 [2] and 31.3 µM with MDA-MB-231. Moreover, the inhibition is 9% in [4] and 11% in assay [5].
As to `CC1(C)Cc2c(-c3ccccc3)c(-c3ccc(Cl)cc3)c(C(=O)COC(=O)c3ccc(Cl)cc3Cl)n2C1`, the “inhibition (INH)” value in the assay with Mus musculus [1] is recorded as 43.9%; with Mus musculus [3] it was 8%. The figures for the IC50 with MCF7 [2] and with MDA-MB-231 were 6.7 µM and greater than 50 µM, respectively.
Take `Cc1cc(C(=O)OCC(=O)c2c(-c3ccc(Cl)cc3)c(-c3ccccc3)c3n2CC(C)(C)C3)cc([N+](=O)[O-])c1`: the “inhibition (INH)” value in the assay on Mus musculus [1] is 7%; with Mus musculus [3], 26.8%.
As for `CC(=O)c1c(-c2ccc(Cl)cc2)c(-c2ccccc2)c2n1CC(C)(C)C2`, the “inhibition (INH)” value is 54.4% in the assay on Mus musculus [1] and 50.7% in the assay with Mus musculus [3]. Further, the IC50 came out at 2 µM in the assay with MCF7 [2] and 3.3 µM in the assay with MDA-MB-231. Besides, the inhibition in assay [4] came to 9%; in assay [5], 11%. Moreover, in the assay on MCF7 [6], the Activity entry is “tde”.
As to `CC1(C)Cc2c(-c3ccccc3)c(-c3ccc(Cl)cc3)cn2C1`, the IC50 in the assay on MCF7 [2] was found to be 5.6 µM; in the assay on MDA-MB-231, 19.7 µM.
As to `CC1(C)Cc2c(-c3ccccc3)c(-c3ccc(Cl)cc3)c(C(=O)COC(=O)c3ccccc3Cl)n2C1`, the “inhibition (INH)” value turned out to be 12.3% in the assay with Mus musculus [1] and 20.3% with Mus musculus [3]. Besides, the values for the IC50 in the assay on MCF7 [2] and in the assay with MDA-MB-231 were 5.2 µM and 31.8 µM, respectively.
Take `CCC(=O)c1c(-c2ccc(Cl)cc2)c(-c2ccccc2)c2n1CC(C)(C)C2`: the “inhibition (INH)” value in the assay on Mus musculus [1] was found to be 24.6%; with Mus musculus [3], 22.5%. For the same compound, the IC50 in the assay with MCF7 [2] was found to be 8.7 µM; in the assay with MDA-MB-231, 19.2 µM. The inhibition in [4] was 9%; in assay [5] it was 11%.
In the case of `CC(C)Cc1ccc(C(C)C(=O)O)cc1` (stereo unspecified) [IBUPROFEN], the figures for the “inhibition (INH)” value in the assay with Mus musculus [1] and in the assay with Mus musculus [3] were 51.2% and 54.3%, respectively.
With `COc1ccccc1C(=O)OCC(=O)c1c(-c2ccc(Cl)cc2)c(-c2ccccc2)c2n1CC(C)(C)C2`, the “inhibition (INH)” value was 31.6% in the assay on Mus musculus [1] and 18.1% in the assay with Mus musculus [3]. The figures for the IC50 in the assay on MCF7 [2] and with MDA-MB-231 were 4.5 µM and greater than 50 µM, respectively.
`Cc1ccccc1C(=O)OCC(=O)c1c(-c2ccc(Cl)cc2)c(-c2ccccc2)c2n1CC(C)(C)C2`: the “inhibition (INH)” value is reported as 12.3% with Mus musculus [1] and 34.1% in the assay on Mus musculus [3]. Moreover, the figures for the IC50 in the assay with MCF7 [2] and in the assay with MDA-MB-231 were 6.2 µM and 12.9 µM, respectively.
As for `CC1(C)Cc2c(-c3ccccc3)c(-c3ccc(Cl)cc3)c(CC(=O)O)n2C1` [LICOFELONE], the “inhibition (INH)” value in the assay on Mus musculus [7] is listed as 49.2%; in the assay on Mus musculus [1], 43.9%; in the assay with Mus musculus [8], 74.6%; with Mus musculus [3], 52.2%; in the assay on Mus musculus [9], 77.2%; with Mus musculus [10], 33.3%. Also, the figures for the IC50 in the assay with MCF7 [2] and in the assay with MDA-MB-231 were 5.5 µM and 36.7 µM, respectively. Moreover, the inhibition result with Mus musculus [11] was “Dose-dependent effect”.

(Values after ChEMBL document CHEMBL1687893 (Eur J Med Chem, 2011).)
